Converted amounts (≈) assume the structure as drawn. Where only a bound is given, the exact number is not on record here.

Common to all, as to assay type: functional
The test system of one test is Spodoptera frugiperda. The test is described as follows: Lethal concentration required for 50% mortality in Fall armyworm. An outline of the steps:
(§1)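 Larvae exposed to multiple test rates, 16 insects per rate. Mortality scored 96 h post-infestation as percent control = (dead/total) × 100. LC50 in ppm, with confidence intervals, from Probit analysis with maximum quasi-likelihood curve fitting.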

A further test relates to Heliothis virescens. Nature of the test: Lethal concentration required for 50% mortality in Tobacco budworm. In a few lines: as §1
The next test relates to Periplaneta americana. The test is described as follows: Ability to release internal calcium stores mediated by ryanodine receptor without activation of voltage-gated calcium channel of cockroach in CMT assay. An outline of the steps:
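Embryonic Periplaneta americana neurons cultured 7–14 days on glass coverslips, loaded 30 min with Fura-2 AM (2 µM) plus 0.02% pluronic acid in saline (mM: NaCl 190, KCl 3.1, CaCl2 9.0, Tris 10.0, pH 7.2). Ratio imaging, 340/380 nm excitation, 510 nm emission, under perfusion. Caffeine 20 mM given first; only caffeine-responsive cells analysed. Test compounds applied 3 min at multiple rates (n ≥ 11).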

The LC50 is the concentration that kills 50% of the test population. A low value points to a more lethal substance. As for `COC(=O)N(C(=O)N1CO[C@@]2(C(=O)OC)Cc3cc(Cl)ccc3C2=N1)c1ccc(OC(F)(F)F)cc1` [INDOXACARB], the LC50 in the test on Spodoptera frugiperda worked out at 0.5 µg/mL (≈ 0.947 µM); in the test with Heliothis virescens, 1.5 µg/mL (≈ 2.84 µM).

Take `CCc1nc(C(F)(F)F)ccc1C(=O)Nc1c(C)cccc1C(=O)NC(C)C`: in the test on Periplaneta americana, the CMT came to 20.6 µM. Also, the LC50 with Spodoptera frugiperda came out at 9.7 µg/mL (≈ 24.7 µM); in the test with Heliothis virescens, 77.5 µg/mL (≈ 197 µM).

Take `Cc1cccc(C(=O)NC(C)C)c1NC(=O)c1ccc(C(F)(F)F)cc1`: the LC50 was 16.9 µg/mL (≈ 46.4 µM) with Spodoptera frugiperda and above 500 µg/mL with Heliothis virescens.

Take `CCNC(=O)c1cccc(C)c1NC(=O)c1ccc(C(F)(F)F)cc1C`: the LC50 in the test with Spodoptera frugiperda was 32.8 µg/mL (≈ 90 µM); in the test with Heliothis virescens, above 500 µg/mL.

As to `Cc1cccc(C(=O)NC(C)C)c1NC(=O)c1ccc(C(F)(F)F)nc1C(C)C`, the values for the LC50 with Spodoptera frugiperda and with Heliothis virescens were 9.6 µg/mL (≈ 23.6 µM) and 55.5 µg/mL (≈ 136 µM), respectively.

On to `Cc1cc(C(F)(F)F)ccc1C(=O)Nc1c(C)cccc1C(=O)NC(C)C`, for which the LC50 in the test with Spodoptera frugiperda amounted to 20.7 µg/mL (≈ 54.7 µM); with Heliothis virescens, 256 µg/mL (≈ 675 µM).

`Cc1cccc(C(=O)NC(C)C)c1NC(=O)c1ccc(C(F)(F)F)nc1C`: the LC50 with Spodoptera frugiperda came to 20.7 µg/mL (≈ 54.6 µM); in the test with Heliothis virescens it was 327 µg/mL (≈ 862 µM).

In the case of `Cc1cccc(C(=O)NC(C)C)c1NC(=O)c1cnc(C(F)(F)F)nc1C`, the LC50 was found to be 11.6 µg/mL (≈ 30.5 µM) with Spodoptera frugiperda and 102 µg/mL (≈ 269 µM) in the test with Heliothis virescens.

On to `Cc1cc(C(F)(F)F)ccc1C(=O)Nc1cccc(C)c1C(=O)NC(C)C`, for which the figures for the LC50 with Spodoptera frugiperda and with Heliothis virescens were 77 µg/mL (≈ 203 µM) and above 500 µg/mL, respectively.

Take `Cc1cccc(C(=O)NC(C)C)c1NC(=O)c1cc(C(F)(F)F)nn1C`: the CMT in the test with Periplaneta americana came out at 120 µM. Further, the results for the LC50 with Spodoptera frugiperda and in the test on Heliothis virescens were 29.6 µg/mL (≈ 80.4 µM) and 130 µg/mL (≈ 353 µM), respectively.

Take `CC(C)NC(=O)c1cccc(Cl)c1NC(=O)c1cc(C(F)(F)F)nn1-c1ccccc1Cl`: in the test with Periplaneta americana, the CMT is 0.3 µM. The LC50 stood at 0.1 µg/mL (≈ 0.206 µM) in the test on Spodoptera frugiperda and 3 µg/mL (≈ 6.18 µM) in the test with Heliothis virescens.

`CC1(C)C(C=C(Cl)Cl)C1C(=O)OC(C#N)c1cccc(Oc2ccccc2)c1` (stereo not drawn) [ALPHA-CYPERMETHRIN]: the median lethal concentration (LC50) in the test on Spodoptera frugiperda came out at 2.1 µg/mL (≈ 5.04 µM); in the test on Heliothis virescens, 13.5 µg/mL (≈ 32.4 µM).

Take `CCc1nc(C(F)(F)F)ncc1C(=O)Nc1c(C)cccc1C(=O)NC(C)C`: the values for the LC50 in the test with Spodoptera frugiperda and with Heliothis virescens were 9 µg/mL (≈ 22.8 µM) and 41 µg/mL (≈ 104 µM), respectively.

Turning to `Cc1cccc(C(=O)NC(C)C)c1NC(=O)c1cc(C(F)(F)F)nn1-c1ccc(Cl)cc1`, the LC50 with Spodoptera frugiperda and with Heliothis virescens was above 500 µg/mL in each case.

`CNC(=O)c1cccc(C)c1NC(=O)c1ccc(C(F)(F)F)cc1C`: the LC50 with Spodoptera frugiperda was 60.1 µg/mL (≈ 172 µM); with Heliothis virescens, above 500 µg/mL.

For the compound `Cc1cccc(C(=O)NC(C)C)c1NC(=O)c1cc(C(F)(F)F)nn1-c1ncccc1Cl`, in the test with Periplaneta americana, the CMT is 0.3 µM. Besides, the LC50 was determined as 0.1 µg/mL (≈ 0.215 µM) in the test with Spodoptera frugiperda and 0.4 µg/mL (≈ 0.859 µM) in the test with Heliothis virescens.

In the case of `Cc1cccc(C(=O)NC(C)C)c1NC(=O)c1cc(C(F)(F)F)nn1C(C)C`, the LC50 turned out to be 11.1 µg/mL (≈ 28 µM) in the test with Spodoptera frugiperda and 36.4 µg/mL (≈ 91.8 µM) in the test with Heliothis virescens.

For `CCn1nc(C(F)(F)F)cc1C(=O)Nc1c(C)cccc1C(=O)NC(C)C`, the values for the LC50 in the test with Spodoptera frugiperda and with Heliothis virescens were 34.8 µg/mL (≈ 91 µM) and 158 µg/mL (≈ 413 µM), respectively.

Consider `Cc1cccc(C(=O)NC(C)C)c1NC(=O)c1cnc(C(F)(F)F)nc1C(C)C`, for which the CMT in the test with Periplaneta americana is 26.6 µM. Further, the LC50 with Spodoptera frugiperda is 9.8 µg/mL (≈ 24 µM); in the test on Heliothis virescens it was 42.3 µg/mL (≈ 104 µM).

With `Cc1cc(C(F)(F)F)ccc1C(=O)Nc1ccccc1C(=O)NC(C)C`, the CMT in the test with Periplaneta americana was 39.3 µM. Moreover, the values for the 50% lethal concentration (LC50) with Spodoptera frugiperda and in the test with Heliothis virescens were 27.3 µg/mL (≈ 74.9 µM) and above 500 µg/mL, respectively.

Regarding `Cc1cccc(C(=O)NC(C)C)c1NC(=O)c1cc(C(F)(F)F)nn1-c1ccccc1Cl`, in the test on Periplaneta americana, the CMT was 0.2 µM. For the same compound, the LC50 was 0.05 µg/mL (≈ 0.108 µM) in the test on Spodoptera frugiperda and 3.4 µg/mL (≈ 7.31 µM) in the test on Heliothis virescens.

With `Cc1cc(Cl)cc(C(=O)NC(C)C)c1NC(=O)c1cc(C(F)(F)F)nn1-c1ncccc1Cl`, the CMT with Periplaneta americana came to 0.1 µM. Also, the LC50 with Heliothis virescens worked out at 0.02 µg/mL (≈ 0.04 µM).

Turning to `CC(C)NC(=O)c1cccc(Cl)c1NC(=O)c1cc(C(F)(F)F)nn1-c1ncccc1Cl`, the values for the LC50 with Spodoptera frugiperda and in the test on Heliothis virescens were 0.1 µg/mL (≈ 0.206 µM) and 0.4 µg/mL (≈ 0.823 µM), respectively.

As to `Cc1cccc(C(=O)NC(C)C)c1NC(=O)c1cc(C(F)(F)F)nn1-c1ccccc1`, the LC50 with Spodoptera frugiperda turned out to be 26 µg/mL (≈ 60.4 µM); with Heliothis virescens, 354 µg/mL (≈ 822 µM).

Take `Cc1cccc(C(=O)NC(C)C)c1NC(=O)c1cc(C(F)(F)F)nn1-c1cccc(Cl)c1`: the LC50 with Spodoptera frugiperda and in the test on Heliothis virescens was above 500 µg/mL throughout.

Values taken from ChEMBL document CHEMBL1143482, “Insecticidal anthranilic diamides: a new class of potent ryanodine receptor activators” (2005).
